{"source": "ChEMBL document CHEMBL2150950", "about": "“Effect of 4-aryl-2-methyl-5-nitro-1,4-dihydropyridine-3-carboxylates on the guinea pig papillary muscle and isolated human vena saphena magna that is used for coronary artery bypass grafting” (2011)", "key": {"[1]": {"test": "Ionotropic effect in guinea pig right ventricle papillary muscles assessed as contraction force at 10^-7 M by force transduction assay relative to untreated control (reference value: 100%)", "assay_type": "functional, Cavia porcellus, Papillary muscle"}, "[2]": {"test": "Vasodilatory activity in human vena saphena magna assessed as reduction in phenylephrine-induced smooth muscle contraction at 10 uM", "assay_type": "functional", "outline": "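Saphenous vein rings came from 37 CABG patients. They were bathed in Tyrode's solution (mM: NaCl 137, KCl 5.4, CaCl2 1.8, MgCl2 0.9, Tris HCl 10, glucose 5; pH 7.4), equilibrated 45–60 min and washed every 15 min. Rings were precontracted with 10^-4 M phenylephrine, then given cumulative test agent at 10^-7 to 10^-4 M. Isometric relaxation was recorded, as means ± SE.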"}, "[3]": {"test": "(§1) Ionotropic effect in guinea pig ventricle papillary muscles assessed as lengthening of 90% repolarized cardiac action potential duration time at 10^-4 M by microelectrode technique relative to untreated control (reference value: 209 to 222 APD50 ms) in presence of 3.1 x 10^-6 M inward rectifier current blocker BaCl2", "assay_type": "functional, Cavia porcellus"}, "[4]": {"test": "as §1, with “50%” for “90%”, “180” for “209”, “192” for “222”", "assay_type": "functional, Cavia porcellus"}, "[5]": {"test": "as §1, with “25%” for “90%”, “10^-5” for “10^-4”, “120” for “209”, “131 APD25” for “222 APD50”", "assay_type": "functional, Cavia porcellus"}, "[6]": {"test": "as §1, with “10%” for “90%”, “52” for “209”, “54 APD10” for “222 APD50”", "assay_type": "functional, Cavia porcellus"}, "[7]": {"test": "Ionotropic effect in guinea pig right ventricle papillary muscles assessed as contraction force at 10^-5 M by force transduction assay relative to untreated control (reference value: 100%) in presence of 3.1 x 10^-6 M inward rectifier current blocker BaCl2", "assay_type": "functional, Cavia porcellus, Heart right ventricle"}, "[8]": {"test": "as §1, with “10^-5” for “10^-4”, “1” for “3.1”, “IKr channel” for “inward rectifier current”, “Sotalol” for “BaCl2”", "assay_type": "functional, Cavia porcellus"}, "[9]": {"test": "as §1, with “10^-6” for “10^-4”, “1” for “3.1”, “IKr channel” for “inward rectifier current”, “Sotalol” for “BaCl2”", "assay_type": "functional, Cavia porcellus"}, "[10]": {"test": "as §1, with “50%” for “90%”, “180” for “209”, “192” for “222”, “1” for “3.1”, “IKr channel” for “inward rectifier current”, “Sotalol” for “BaCl2”", "assay_type": "functional, Cavia porcellus"}, "[11]": {"test": "(§2) Ionotropic effect in guinea pig ventricle papillary muscles assessed as lengthening of 50% repolarized cardiac action potential duration time at 10^-6 M by microelectrode technique relative to untreated control (reference value: 180 to 192 APD50 ms) in presence of 1 x 10^-6 M IKr channel blocker Sotalol", "assay_type": "functional, Cavia porcellus"}, "[12]": {"test": "as §2, with “at 10^-7” for “at 10^-6”", "assay_type": "functional, Cavia porcellus"}, "[13]": {"test": "as §2, with “of 25%” for “of 50%”, “at 10^-5” for “at 10^-6”, “value: 120” for “value: 180”, “to 131 APD25” for “to 192 APD50”", "assay_type": "functional, Cavia porcellus"}, "[14]": {"test": "as §2, with “of 10%” for “of 50%”, “at 10^-4” for “at 10^-6”, “value: 52” for “value: 180”, “to 54 APD10” for “to 192 APD50”", "assay_type": "functional, Cavia porcellus"}, "[15]": {"test": "as §2, with “of 10%” for “of 50%”, “at 10^-5” for “at 10^-6”, “value: 52” for “value: 180”, “to 54 APD10” for “to 192 APD50”", "assay_type": "functional, Cavia porcellus"}, "[16]": {"test": "Ionotropic effect in guinea pig right ventricle papillary muscles assessed as contraction force at 10^-4 M by force transduction assay relative to untreated control (reference value: 100%) in presence of 1 x 10^-6 M IKr channel blocker Sotalol", "assay_type": "functional, Cavia porcellus, Heart right ventricle"}, "[17]": {"test": "Ionotropic effect in guinea pig right ventricle papillary muscles assessed as contraction force at 10^-5 M by force transduction assay relative to untreated control (reference value: 100%) in presence of 1 x 10^-6 M IKr channel blocker Sotalol", "assay_type": "functional, Cavia porcellus, Heart right ventricle"}, "[18]": {"test": "Ionotropic effect in guinea pig right ventricle papillary muscles assessed as contraction force at 10^-6 M by force transduction assay relative to untreated control (reference value: 100%) in presence of 1 x 10^-6 M IKr channel blocker Sotalol", "assay_type": "functional, Cavia porcellus, Heart right ventricle"}, "[19]": {"test": "Ionotropic effect in guinea pig right ventricle papillary muscles assessed as contraction force at 10^-7 M by force transduction assay relative to untreated control (reference value: 100%) in presence of 1 x 10^-6 M IKr channel blocker Sotalol", "assay_type": "functional, Cavia porcellus, Heart right ventricle"}, "[20]": {"test": "as §2, with “at 10^-5” for “at 10^-6”, “of 2” for “of 1”, “x 10^-5” for “x 10^-6”, “M KATP” for “M IKr”, “blocker glibenclamide” for “blocker Sotalol”", "assay_type": "functional, Cavia porcellus"}, "[21]": {"test": "as §2, with “at 10^-7” for “at 10^-6”, “of 2” for “of 1”, “x 10^-5” for “x 10^-6”, “M KATP” for “M IKr”, “blocker glibenclamide” for “blocker Sotalol”", "assay_type": "functional, Cavia porcellus"}, "[22]": {"test": "(§3) Ionotropic effect in guinea pig ventricle papillary muscles assessed as lengthening of 25% repolarized cardiac action potential duration time at 10^-4 M by microelectrode technique relative to untreated control (reference value: 120 to 131 APD25 ms) in presence of 2 x 10^-5 M KATP channel blocker glibenclamide", "assay_type": "functional, Cavia porcellus"}, "[23]": {"test": "as §3, with “10^-5” for “10^-4”", "assay_type": "functional, Cavia porcellus"}, "[24]": {"test": "as §3, with “10^-6” for “10^-4”", "assay_type": "functional, Cavia porcellus"}, "[25]": {"test": "as §3, with “10%” for “25%”, “52” for “120”, “54 APD10” for “131 APD25”", "assay_type": "functional, Cavia porcellus"}, "[26]": {"test": "Ionotropic effect in guinea pig right ventricle papillary muscles assessed as contraction force at 10^-6 M by force transduction assay relative to untreated control (reference value: 100%) in presence of 2 x 10^-5 M KATP channel blocker glibenclamide", "assay_type": "functional, Cavia porcellus, Heart right ventricle"}, "[27]": {"test": "Ionotropic effect in guinea pig ventricle papillary muscles assessed as lengthening of 90% repolarized cardiac action potential duration time at 10^-4 M by microelectrode technique relative to untreated control (reference value: 132 to 176 APD50 ms)", "assay_type": "functional, Cavia porcellus, Papillary muscle"}, "[28]": {"test": "Ionotropic effect in guinea pig ventricle papillary muscles assessed as lengthening of 50% repolarized cardiac action potential duration time at 10^-7 M by microelectrode technique relative to untreated control (reference value: 132 to 176 APD50 ms)", "assay_type": "functional, Cavia porcellus, Papillary muscle"}, "[29]": {"test": "Ionotropic effect in guinea pig ventricle papillary muscles assessed as lengthening of 10% repolarized cardiac action potential duration time at 10^-4 M by microelectrode technique relative to untreated control (reference value: 37 to 47 APD10 ms)", "assay_type": "functional, Cavia porcellus, Papillary muscle"}, "[30]": {"test": "Ionotropic effect in guinea pig ventricle papillary muscles assessed as lengthening of 10% repolarized cardiac action potential duration time at 10^-5 M by microelectrode technique relative to untreated control (reference value: 37 to 47 […] ms)", "assay_type": "functional, Cavia porcellus, Papillary muscle"}, "[31]": {"test": "Ionotropic effect in guinea pig right ventricle papillary muscles assessed as contraction force at 10^-5 M by force transduction assay relative to untreated control (reference value: 100%)", "assay_type": "functional, Cavia porcellus, Papillary muscle"}}, "note": "Active and inactive are the calls of the source. The calls are words filed in the database; no cut-off is given here."}
{"smiles": "CCCOCCOC(=O)C1=C(C)NC=C([N+](=O)[O-])C1c1ccccc1OC(F)F", "note": "(stereo unspecified)", "values": [{"measurement": "Activity", "setting": "[1]", "value": 108, "unit": "%"}, {"measurement": "Activity", "setting": "[2]", "value": "Active"}, {"measurement": "Time", "setting": "[3]", "value": 267.9, "unit": "ms"}, {"measurement": "Time", "setting": "[4]", "value": 238, "unit": "ms"}, {"measurement": "Time", "setting": "[5]", "value": 155, "unit": "ms"}, {"measurement": "Time", "setting": "[6]", "value": 61.36, "unit": "ms"}, {"measurement": "Activity", "setting": "[7]", "value": 193, "unit": "%"}, {"measurement": "Time", "setting": "[8]", "value": 227.7, "unit": "ms"}, {"measurement": "Time", "setting": "[9]", "value": 224, "unit": "ms"}, {"measurement": "Time", "setting": "[10]", "value": 218.9, "unit": "ms"}, {"measurement": "Time", "setting": "[11]", "value": 192, "unit": "ms"}, {"measurement": "Time", "setting": "[12]", "value": 195, "unit": "ms"}, {"measurement": "Time", "setting": "[13]", "value": 133.6, "unit": "ms"}, {"measurement": "Time", "setting": "[14]", "value": 55.7, "unit": "ms"}, {"measurement": "Time", "setting": "[15]", "value": 54.6, "unit": "ms"}, {"measurement": "Activity", "setting": "[16]", "value": 154.8, "unit": "%"}, {"measurement": "Activity", "setting": "[17]", "value": 100.2, "unit": "%"}, {"measurement": "Activity", "setting": "[18]", "value": 93.6, "unit": "%"}, {"measurement": "Activity", "setting": "[19]", "value": 85, "unit": "%"}, {"measurement": "Time", "setting": "[20]", "value": 235, "unit": "ms"}, {"measurement": "Time", "setting": "[21]", "value": 209, "unit": "ms"}, {"measurement": "Time", "setting": "[22]", "value": 164.8, "unit": "ms"}, {"measurement": "Time", "setting": "[23]", "value": 155, "unit": "ms"}, {"measurement": "Time", "setting": "[24]", "value": 148, "unit": "ms"}, {"measurement": "Time", "setting": "[25]", "value": 65, "unit": "ms"}, {"measurement": "Activity", "setting": "[26]", "value": 120, "unit": "%"}, {"measurement": "Time", "setting": "[27]", "value": 256, "unit": "ms"}, {"measurement": "Time", "setting": "[28]", "value": 188.5, "unit": "ms"}, {"measurement": "Time", "setting": "[29]", "value": 55.5, "unit": "ms"}, {"measurement": "Time", "setting": "[30]", "value": 46, "unit": "ms"}, {"measurement": "Activity", "setting": "[31]", "value": 134, "unit": "%"}]}
